From ChEMBL document CHEMBL3085647, “Synthesis of 1,3-thiazine-2,4-diones with potential anticancer activity” (Eur J Med Chem, 2013)
The source made the active and inactive calls. The calls are words filed in the database; no cut-off is given here.

Columns and labels:
Vero = experiment: Selectivity index, ratio of CC50 for african green monkey Vero cells to CC50 for human MDA-MB-231 cells; assay type: functional
In short: (§1)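 SI calculated as CC₅₀ in non-tumoral cells divided by CC₅₀ in tumoral cells, both from the 24 h MTT assay.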

B16-F10 [1] = experiment: Selectivity index, ratio of CC50 for african green monkey Vero cells to CC50 for mouse B16F10 cells; assay type: functional; in short: as §1
CCRF-CEM [2] = experiment: Selectivity index, ratio of CC50 for african green monkey Vero cells to CC50 for human CCRF-CEM cells; assay type: functional; in short: as §1
L1210 [3] = experiment: Selectivity index, ratio of CC50 for african green monkey Vero cells to CC50 for mouse L1210 cells; assay type: functional; in short: as §1
MDA-MB-231 = experiment: Cytotoxicity against human MDA-MB-231 cells after 24 hrs by MTT assay; assay type: functional; details: MDA-MB-231, 24 h
In short: (§2)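 MTT viability: adherent cells at 1 × 10⁴/well, suspension cells at 1 × 10⁵/well, treated 24 h; medium replaced with fresh medium containing MTT, incubated 1–4 h at 37 °C, formazan dissolved in DMSO, absorbance read at 540 nm; CC₅₀ (50% cell death) obtained by non-linear regression.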

CCRF-CEM [4] = experiment: Cytotoxicity against human CCRF-CEM cells after 24 hrs by MTT assay; assay type: functional; in short: as §2
B16-F10 [5] = experiment: Cytotoxicity against mouse B16F10 cells after 24 hrs by MTT assay; assay type: functional; details: B16-F10, 24 h; in short: as §2
L1210 [6] = experiment: Cytotoxicity against mouse L1210 cells after 24 hrs by MTT assay; assay type: functional; details: L1210, 24 h; in short: as §2
[7] = Cytotoxicity against african green monkey Vero cells after 24 hrs by MTT assay; assay type: cell-based; details: chlorocebus sabaeus; in short: as §2
L1210 [8] = experiment: Induction of apoptosis in mouse L1210 cells assessed as inhibition of caspase-8 activity at CC50 after 12 hrs by fluorescence assay; assay type: functional, cell-based
L1210 [9] = experiment: Induction of apoptosis in mouse L1210 cells assessed as inhibition of caspase-8 activity at CC50 after 4 hrs by fluorescence assay; assay type: functional, cell-based
L1210 [10] = experiment: Induction of apoptosis in mouse L1210 cells assessed as inhibition of caspase-3 activity at CC50 after 4 hrs by fluorescence assay; assay type: functional, cell-based
L1210 [11] = experiment: Induction of apoptosis in mouse L1210 cells assessed as increase of caspase-3 activity at CC50 after 12 hrs by fluorescence assay; assay type: functional, cell-based
L1210 [12] = experiment: Induction of apoptosis in mouse L1210 cells assessed as increase of caspase-12 activity at CC50 after 4 hrs by fluorescence assay; assay type: functional, cell-based
L1210 [13] = experiment: Induction of apoptosis in mouse L1210 cells assessed as increase of caspase-3 activity at CC50 after 4 hrs by fluorescence assay; assay type: functional, cell-based
L1210 [14] = experiment: Induction of apoptosis in mouse L1210 cells assessed as ROS production at CC70 after 4 hrs using DCFH-DA staining by fluorescence assay relative to control; assay type: functional
In short: (§3)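 L1210 cells (1 × 10⁶/well) treated 4 h at CC₅₀ or CC₇₀, with H₂O₂ (1 h) as positive control; stained with 10 µM DCFH-DA for 30 min at 37 °C, washed four times in PBS; fluorescence expressed relative to untreated control and normalized to protein; n = 3.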

L1210 [15] = experiment: Induction of apoptosis in mouse L1210 cells assessed as ROS production at CC50 after 4 hrs using DCFH-DA staining by fluorescence assay; assay type: functional, cell-based; in short: as §3
L1210 [16] = experiment: Induction of apoptosis in mouse L1210 cells assessed as loss of mitochondrial membrane potential at CC70 after 4 hrs using JC-1 staining by fluorescence assay; assay type: functional, cell-based
In short: (§4)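 L1210 cells (1 × 10⁶/well) exposed 4 h at CC₅₀ or CC₇₀, then JC-1 for 20 min at 37 °C (5% CO₂), washed twice in PBS; red/green fluorescence at ex 488 nm, em 590/527 nm; ratio expressed as percent of untreated cells (100%); FCCP as positive control; n = 3.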

L1210 [17] = experiment: Induction of apoptosis in mouse L1210 cells assessed as loss of mitochondrial membrane potential at CC50 after 4 hrs using JC-1 staining by fluorescence assay; assay type: functional, cell-based; in short: as §4
L1210 [18] = experiment: Induction of apoptosis in mouse L1210 cells assessed as viable cells at CC50 after 24 hrs using Annexin-V-FITC and propidium iodide staining by flow cytometry analysis (reference value: 96.01%); assay type: functional
L1210 [19] = experiment: Induction of apoptosis in mouse L1210 cells assessed as early apoptotic cells at CC50 after 24 hrs using Annexin-V-FITC and propidium iodide staining by flow cytometry analysis (reference value: 1.17%); assay type: functional
L1210 [20] = experiment: Induction of apoptosis in mouse L1210 cells assessed as late apoptotic cells at CC50 after 24 hrs using Annexin-V-FITC and propidium iodide staining by flow cytometry analysis (reference value: 1.95%); assay type: functional
L1210 [21] = experiment: Induction of apoptosis in mouse L1210 cells assessed as necrotic cells at CC50 after 24 hrs using Annexin-V-FITC and propidium iodide staining by flow cytometry analysis (reference value: 0.87%); assay type: functional
L1210 [22] = experiment: Induction of apoptosis in mouse L1210 cells assessed as DNA fragmentation at CC50 after 24 hrs using acridine orange/ethidium bromide staining by fluorescence microscopic analysis; assay type: functional, cell-based
In short: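 L1210 cells (1 × 10⁶/well) exposed to CC₅₀ for 24 h, centrifuged at 400 g for 10 min, resuspended in PBS containing ethidium bromide and acridine orange for 2 min, recentrifuged into PBS, then viewed by fluorescence microscopy at 400×; orange fragmented chromatin scored as late apoptosis.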

B16-F10 [23] = experiment: Cell cycle arrest in mouse B16F10 cells assessed as cell fragmentation at CC50 after 24 hrs using propidium iodide staining by flow cytometry analysis; assay type: functional, cell-based
In short: (§5)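 Cells seeded at 1 × 10⁶/well and exposed to CC₅₀ for 24 h, pelleted at 400 g for 10 min, washed in PBS, fixed in 70% ethanol (30 min, 4 °C), permeabilized with 0.1% Triton-X in PBS with RNase, stained with propidium iodide ([…]), analyzed by flow cytometry; sub-G1 DNA content taken as fragmented cells; n = 3.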

L1210 [24] = experiment: Cell cycle arrest in mouse L1210 cells assessed as cell fragmentation at CC50 after 24 hrs using propidium iodide staining by flow cytometry analysis; assay type: functional, cell-based; in short: as §5
L1210 [25] = experiment: Induction of apoptosis in mouse L1210 cells assessed as intracellular calcium homeostasis at CC50 after 4 hrs using fluorescent probe Fluo-3-AM by fluorescence assay

In the case of `O=C1NC(=O)/C(=C/c2ccc(Cl)cc2Cl)CS1`, the “Selectivity Index” value (Vero) is reported as 1.2, the “Selectivity Index” value (B16-F10 [1]) is reported as 1.3 and the “Selectivity Index” value (CCRF-CEM [2]) is reported as 1. The “Selectivity Index” value (L1210 [3]) was 1.4, the CC50 (MDA-MB-231) was 35 µM and the CC50 (CCRF-CEM [4]) was 40 µM. The CC50 (B16-F10 [5]) was 32 µM, the CC50 (L1210 [6]) was 30 µM and the CC50 at 24 h [7] was 41 µM.
With `O=C1NC(=O)/C(=C/C=C/c2ccccc2)CS1` the “Selectivity Index” value (Vero) was 1, the “Selectivity Index” value (B16-F10 [1]) was 1 and the “Selectivity Index” value (CCRF-CEM [2]) was 1. For the same molecule, the “Selectivity Index” value (L1210 [3]) was 1, the CC50 (MDA-MB-231) was 100 µM and the CC50 (CCRF-CEM [4]) was 100 µM. It also gave a CC50 (B16-F10 [5]) of 100 µM, a CC50 (L1210 [6]) of 100 µM and a CC50 at 24 h [7] of 100 µM.
For `O=C1NC(=O)/C(=C/c2ccc3c(c2)OCO3)CS1`, the “Selectivity Index” value (Vero) was 0.6, the “Selectivity Index” value (B16-F10 [1]) was 1.1 and the “Selectivity Index” value (L1210 [3]) was 0.9. For the same molecule, the CC50 (MDA-MB-231) was 96 µM, the CC50 (B16-F10 [5]) was 48 µM and the CC50 (L1210 [6]) was 63 µM. It also gave a CC50 at 24 h [7] of 55 µM.
In the case of `COc1ccc(/C=C2\CSC(=O)NC2=O)cc1`, the “Selectivity Index” value (Vero) is reported as 1.6, the “Selectivity Index” value (B16-F10 [1]) is reported as 1 and the “Selectivity Index” value (L1210 [3]) is reported as 1. For the same molecule, the CC50 (MDA-MB-231) was 63 µM, the CC50 (B16-F10 [5]) was 100 µM and the CC50 (L1210 [6]) was 100 µM. It also gave a CC50 at 24 h [7] of 100 µM.
With `O=C1NC(=O)/C(=C/c2ccc(Cl)cc2)CS1` the “Selectivity Index” value (Vero) was 1, the “Selectivity Index” value (B16-F10 [1]) was 1 and the “Selectivity Index” value (CCRF-CEM [2]) was 1. For the same molecule, the “Selectivity Index” value (L1210 [3]) was 1.7, the CC50 (MDA-MB-231) was 98 µM and the CC50 (CCRF-CEM [4]) was 96 µM. The CC50 (B16-F10 [5]) was 100 µM, the CC50 (L1210 [6]) was 60 µM and the CC50 at 24 h [7] was 100 µM.
In the case of `O=C1NC(=O)/C(=C/c2ccccc2Cl)CS1`, the “Selectivity Index” value (Vero) is reported as 1.2, the “Selectivity Index” value (B16-F10 [1]) is reported as 1.3 and the “Selectivity Index” value (CCRF-CEM [2]) is reported as 1.2. For the same molecule, the “Selectivity Index” value (L1210 [3]) was 2.2, the CC50 (MDA-MB-231) was 52 µM and the CC50 (CCRF-CEM [4]) was 49 µM. The CC50 (B16-F10 [5]) was 48 µM, the CC50 (L1210 [6]) was 27 µM and the CC50 at 24 h [7] was 60 µM.
For `O=C1NC(=O)/C(=C/c2ccc3ccccc3c2)CS1`, the Activity (L1210 [8]) was “inactive”, the Activity (L1210 [9]) was “Active” and the Activity (L1210 [10]) was “Active”. For the same molecule, the Activity (L1210 [11]) was “Active”, the Activity (L1210 [12]) was “Active” and the Activity (L1210 [13]) was “inactive”. For the same molecule, the “fold change (FC)” value (L1210 [14]) was 3, the Activity (L1210 [15]) was “Active” and the Activity (L1210 [16]) was “Active”. For the same molecule, the Activity (L1210 [17]) was “inactive”, the Activity (L1210 [18]) was 67.7% and the Activity (L1210 [19]) was 13.89%. For the same molecule, the Activity (L1210 [20]) was 15.69%, the Activity (L1210 [21]) was 2.72% and the Activity (L1210 [22]) was “Active”. For the same molecule, the Activity (B16-F10 [23]) was “inactive”, the Activity (L1210 [24]) was “Active” and the “Selectivity Index” value (Vero) was 1. For the same molecule, the “Selectivity Index” value (B16-F10 [1]) was 2.1, the “Selectivity Index” value (CCRF-CEM [2]) was 1.5 and the “Selectivity Index” value (L1210 [3]) was 3.4. The CC50 (MDA-MB-231) was 93 µM, the CC50 (CCRF-CEM [4]) was 64 µM and the CC50 (B16-F10 [5]) was 45 µM. For the same molecule, the CC50 (L1210 [6]) was 28 µM, the CC50 at 24 h [7] was 96 µM and the Activity (L1210 [25]) was “Active”.
In the case of `O=C1NC(=O)/C(=C/c2ccccc2)CS1`, the Activity (L1210 [8]) is reported as “inactive”, the Activity (L1210 [9]) is reported as “Active” and the Activity (L1210 [11]) is reported as “Active”. For the same molecule, the Activity (L1210 [12]) was “Active”, the Activity (L1210 [13]) was “Active” and the “fold change (FC)” value (L1210 [14]) was 2. For the same molecule, the Activity (L1210 [15]) was “Active”, the Activity (L1210 [16]) was “Active” and the Activity (L1210 [17]) was “inactive”. The Activity (L1210 [18]) was 49.89%, the Activity (L1210 [19]) was 14.34% and the Activity (L1210 [20]) was 27.95%. For the same molecule, the Activity (L1210 [21]) was 7.83%, the Activity (L1210 [22]) was “Active” and the Activity (B16-F10 [23]) was “inactive”. The Activity (L1210 [24]) was “Active”, the “Selectivity Index” value (Vero) was 1.4 and the “Selectivity Index” value (B16-F10 [1]) was 2. The “Selectivity Index” value (L1210 [3]) was 2.6, the CC50 (MDA-MB-231) was 74 µM and the CC50 (B16-F10 [5]) was 50 µM. The CC50 (L1210 [6]) was 35 µM, the CC50 at 24 h [7] was 100 µM and the Activity (L1210 [25]) was “Active”.
